Read-outs that look alike come from different tables or passages of the source.
Columns and labels:
Type in all cases: cell-based, human
PC3 = assay: MTT assay, cytotoxicity; details: read-out: IC50 PC3
Outline: (§1)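 Cells in medium with 10% FBS, streptomycin and penicillin; 5000 cells per well. After 12 h, test compounds added at 0.1–40 μM, with 0.1% DMSO as vehicle, for 48 h. Then serum-free medium and MTT (5 mg mL−1) at 4:1 for 4 h at 37 °C. Formazan dissolved in DMSO, absorbance at 570 nm, normalized to DMSO control. IC50 from sigmoidal variable-slope nonlinear regression.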

MCF7 = assay: MTT assay, cytotoxicity; details: read-out: IC50 MCF7
Outline: as §1

C4-2 = assay: MTT assay, cytotoxicity
HEK293 = assay: MTT assay, cytotoxicity to normal cells; details: read-out: IC50 HEK293
Outline: as §1

[1] = system: prostate, breast, epithelial cancer cells; assay: MTT assay, all tested cancer cell lines together
Outline: as §1

22Rv1 = assay: MTT assay, cytotoxicity; details: read-out: IC50 22Rv1
Outline: as §1

MIAPACA = assay: MTT assay, cytotoxicity; details: read-out: IC50 MIAPACA, 48 h treatment, 0.1-40 μM
Outline: as §1

[2] = Homo sapiens, C4-2, 48 h, read-out: IC50 C4-2, MTT, 48 h treatment, 0.1-40 μM
[3] = read-out: IC50 C4-2, MTT, 48 h treatment, 0.1-40 μM
[4] = normal human kidney cells, MTT, 48 h

Compound	IC50 (PC3; Homo sapiens, PC-3, 48 h)	IC50 (MCF7; Homo sapiens, MCF7, 48 h)	IC50 (C4-2; [2])	IC50 (HEK293; Homo sapiens, HEK293, 48 h)	cytotoxicity against the tested cancer cells, in words (SAR) [1]	IC50 (22Rv1; Homo sapiens, 22Rv1, 48 h)	IC50 (PC3; MTT, 48 h treatment, 0.1-40 μM)	IC50 (MCF7; MTT, 48 h treatment, 0.1-40 μM)	IC50 (C4-2; [3])	IC50 (HEK293; [4])	IC50 (MIAPACA)	IC50 (22Rv1; MTT, 48 h treatment, 0.1-40 μM)
COc1ccc(C=C(C#N)C(=O)c2c[nH]c3ccccc23)cc1 [21q, 2-(1H-Indole-3-carbonyl)-3-(4-methoxyphenyl)acrylonitrile]	37 µM	25 µM	> 40 µM	> 40 µM	detrimental for the activity	28 µM						
CCn1cc(/C=C(\C#N)C(=O)c2c[nH]c3ccccc23)c2ccccc21 [21a, (E)-3-(1-Ethyl-1H-indol-3-yl)-2-(1H-indole-3-carbonyl)acrylonitrile]	13 µM	10.2 µM	3.9 µM	> 40 µM		> 40 µM						
COc1ccc2c(C(=O)C(C#N)=Cc3cn(C)c4ccccc34)c[nH]c2c1 [21e, 2-(6-Methoxy-1H-indole-3-carbonyl)-3-(1-methyl-1H-indol-3-yl)acrylonitrile]	7.61 µM	12.5 µM	15.7 µM	> 40 µM	reduced activity	28 µM						
2-(5-Isopropoxy-1H-indole-3-carbonyl)-3-(1-methyl-1H-indol-3-yl)acrylonitrile [21m]							11.7 µM	2.98 µM	17.6 µM	> 40 µM	1.6 µM	16.4 µM
CCOc1ccc2[nH]cc(C(=O)C(C#N)=Cc3cn(C)c4ccccc34)c2c1 [21h, 2-(5-Ethoxy-1H-indole-3-carbonyl)-3-(1-methyl-1H-indol-3-yl)acrylonitrile]	27.3 µM	16.8 µM	10 µM	40 µM	significantly enhanced cytotoxicity	5.23 µM						
COc1cc2[nH]cc(C(=O)C(C#N)=Cc3cn(C)c4ccccc34)c2cc1OC [21n, 2-(5,6-Dimethoxy-1H-indole-3-carbonyl)-3-(1-methyl-1H-indol-3-yl)acrylonitrile]	7.1 µM	5.61 µM	1.02 µM	> 40 µM	improved the selectivity against prostate cancer cell lines	20.5 µM						
CCn1cc(C=C(C#N)C(=O)c2c[nH]c3ccc(OC)cc23)c2ccccc21 [21d, 3-(1-Ethyl-1H-indol-3-yl)-2-(5-methoxy-1H-indole-3-carbonyl)acrylonitrile]	> 40 µM	10.9 µM	8 µM	39.2 µM		25 µM						
3-(1-Ethyl-1H-indol-3-yl)-2-(5-isopropoxy-1H-indole-3-carbonyl)acrylonitrile [21l]							4.6 µM	7.95 µM	26.4 µM	37.9 µM	37.6 µM	2.5 µM
CCOc1ccc2[nH]cc(C(=O)C(C#N)=Cc3cn(CC)c4ccccc34)c2c1 [21i, 2-(5-Ethoxy-1H-indole-3-carbonyl)-3-(1-ethyl-1H-indol-3-yl)acrylonitrile]	2.63 µM	7.38 µM	2.2 µM	> 40 µM	significantly enhanced cytotoxicity	8.9 µM						
CCCOc1ccc2[nH]cc(C(=O)C(C#N)=Cc3cn(C)c4ccccc34)c2c1 [21k, 3-(1-Methyl-1H-indol-3-yl)-2-(5-propoxy-1H-indole-3-carbonyl)acrylonitrile]	16.1 µM	18.6 µM	13.8 µM	39.8 µM		28 µM						
COc1ccc2c(C(=O)C(C#N)=Cc3cn(Cc4ccc(Cl)cc4)c4ccccc34)c[nH]c2c1 [21g, 3-(1-(4-Chlorobenzyl)-1H-indol-3-yl)-2-(6-methoxy-1H-indole-3-carbonyl)acrylonitrile]	14.3 µM	10.5 µM	13.3 µM	> 40 µM	reduced activity	34 µM						
COc1cc2[nH]cc(C(=O)C(C#N)=Cc3cn(Cc4ccc(Cl)cc4)c4ccccc34)c2cc1OC [21p, 3-(1-(4-Chlorobenzyl)-1H-indol-3-yl)-2-(5,6-dimethoxy-1H-indole-3-carbonyl)-acrylonitrile]	> 40 µM	> 40 µM	31 µM	> 40 µM	detrimental for the activity	> 40 µM						
N#CC(=Cc1cn(Cc2ccc(Cl)cc2)c2ccccc12)C(=O)c1c[nH]c2ccccc12 [21b, 3-(1-(4-Chlorobenzyl)-1H-indol-3-yl)-2-(1H-indole-3-carbonyl)acrylonitrile]	10.6 µM	6.9 µM	13.5 µM	40 µM	moderate activity	21.5 µM						
COc1ccc2[nH]cc(C(=O)C(C#N)=Cc3cn(C)c4ccccc34)c2c1 [21c, 2-(5-Methoxy-1H-indole-3-carbonyl)-3-(1-methyl-1H-indol-3-yl)acrylonitrile]	15.5 µM	25.3 µM	7.5 µM	> 40 µM		1.23 µM						
COc1ccc(C=C(C#N)C(=O)c2c[nH]c3ccccc23)cc1OC [21r, 3-(3,4-Dimethoxyphenyl)-2-(1H-indole-3-carbonyl)acrylonitrile]	25 µM	> 40 µM	> 40 µM	31 µM	detrimental for the activity	34 µM						
CCn1cc(C=C(C#N)C(=O)c2c[nH]c3cc(OC)ccc23)c2ccccc21 [21f, 3-(1-Ethyl-1H-indol-3-yl)-2-(6-methoxy-1H-indole-3-carbonyl)acrylonitrile]	24 µM	37 µM	12.5 µM	40 µM	reduced activity	> 40 µM						
CCn1cc(C=C(C#N)C(=O)c2c[nH]c3cc(OC)c(OC)cc23)c2ccccc21 [21o, 2-(5,6-Dimethoxy-1H-indole-3-carbonyl)-3-(1-ethyl-1H-indol-3-yl)acrylonitrile]	19 µM	31.5 µM	5.9 µM	> 40 µM	improved the selectivity against prostate cancer cell lines	26 µM						

Source: article PMC11809490 (RSC Advances, 2025)
